# Laboratory results published in the EternaBench riboswitch data.
# Test system: MS2 coat protein
# Test: apparent Kd, MS2 coat protein; higher = weaker binding; RNA-MaP array; FMN 200 µM where present
# Method in brief: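 Stalled E. coli RNA polymerase transcribed the designs on Illumina sequencing-chip clusters. SNAP-549-labelled MS2 coat protein was titrated from 0.7 or 1.5 nM, doubling to 3 µM, without and then with constant ligand, in 100 mM Tris-HCl pH 7.5, 80 mM KCl, 4 mM MgCl2, BSA, DTT, yeast tRNA and Tween-20. Per-cluster binding curves were fitted to green signal normalised to red-channel RNA signal and control-cluster median Fmax. The apparent Kd is the median of the filtered fits.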
# [1] = designed as: OFF switch for flavin mononucleotide, no ligand
# [2] = ligand present: flavin mononucleotide, designed as: OFF switch for flavin mononucleotide
# [3] = designed as: ON switch for flavin mononucleotide, no ligand
# [4] = ligand present: flavin mononucleotide, designed as: ON switch for flavin mononucleotide
sequence,measurement,setting,value
CUAUUUUGUGCCUCAUUUACAUGAGGAUCACCCAUGUUAACUUAGGAUAUAUUUAUAUUGUUAGAGUAGAAGGAAGUACAAUUU,apparent Kd,[1],83.5 nM
same,apparent Kd,[2],55.9 nM
CGUAUGUCAGGAUAUGCGUAAACCGGUCAGGGCGAGCGGCAGCAGAAGGGACAUGAGGAUCACCCAUGUUCGGG,apparent Kd,[1],46.7 nM
same,apparent Kd,[2],46.6 nM
GGCUGGUGACAGCAUCCAUCAAAACAUGAGGAUCACCCAUGUAGAAGGCUGUACGGUUACCGUACAGAGGAUAUACAAUGAUGG,apparent Kd,[1],6.96 nM
same,apparent Kd,[2],9.46 nM
CCUAAGGAGACAGGAUAUAGCGUGGUGGCCGGGCUCCAACGGCGAGCGGCGCUAGAAGGGUCACUACAUGAGGAUCACCCAUGU,apparent Kd,[3],10.2 nM
same,apparent Kd,[4],10.9 nM
UUUUCGUGAGGAUAUCAGUAGUAAAUAAAUAAAAUUACUACUGAGAAGGCACAUGAGGAUCACCCAUGUUCCUU,apparent Kd,[1],12.7 nM
same,apparent Kd,[2],22.9 nM
UUGGACGUCGUAGGAUAUGUAGGAUAUUCCUACAUGAGGAUCACCCAUGUUGACGUGGAAGAAGGACAGAAGGACGAUGUCCAU,apparent Kd,[3],55.3 nM
same,apparent Kd,[4],4.63 nM
GGUACUCAAAGAGUACCAAUACGAACAUGAGGAUCACCCAUGUAGGAUAUGCUACUCAAAGAGUAGCAGAAGGAUAUGAUGUAU,apparent Kd,[1],39.7 nM
same,apparent Kd,[2],44.9 nM
CCUAUGUGAGGAUAUCACUGGUCUUCUCACUGGAUGACCAGUGAGAAGGCACAUGAGGAUCACCCAUGUCGGUG,apparent Kd,[1],436 nM
same,apparent Kd,[2],349 nM
AAGGUACAUGAGGAUCACCCAUGUGGGUCGAACGCAGGAUAUCGCCGUUGGCCCUGGCGGCGAGAAGGGUGCCGAA,apparent Kd,[3],189 nM
same,apparent Kd,[4],175 nM
CUUUUAUAAUAGAAGGUAGACUUUAUGAGGAUCACCCAUGUGUUGGUACUAAGGAUAUGUAGUAACAUGAGGAUCACCCAUGUU,apparent Kd,[3],25.9 nM
same,apparent Kd,[4],26.5 nM
CAAGGAUACUUAUAAGCUGACAAACCAGAAGGAUGAGCCUCUACAUGAGGAUCACCCAUGUGUUCGUAGGAUAUGGGUCGGAAG,apparent Kd,[3],11.3 nM
same,apparent Kd,[4],31.5 nM
GUUAGACAUGAGGAUCACCCAUGUGAGGAUAUGAUGCGAUCGUGCUGACAUGAUCGCAUCAGAAGGCACAUAUG,apparent Kd,[1],133 nM
same,apparent Kd,[2],190 nM
AGACGGAGCUGAGGAUAUACAUGAGGAUCACCCAUGUAAGAUCUCCAGGAAACUGGAGAUCAAAAGUAGAAGGCAGCUCCGUCA,apparent Kd,[1],15.1 nM
same,apparent Kd,[2],23.1 nM
CCUGUCAGAGGAUAUGCAUCAGGGCUAUCCUCUAUCGCAGAACAUGAGGAUCACCCAUGUAGAAGGCUGUCAAA,apparent Kd,[1],29.9 nM
same,apparent Kd,[2],23.6 nM
UACAGACAUGAGGAUCACCCAUGUAAGGAUAUCGGUACCGAUGGUAUAAUCUACUCGGCGAGAAGGUACAGUGU,apparent Kd,[1],23.1 nM
same,apparent Kd,[2],26.7 nM
UGAUCGAGAGAUCUUAGAUUCUGGUAGGAUAUACAUUAUGUAUGAUAUACAUGAGGAUCACCCAUGUAGAAGGACUAGAGUCUA,apparent Kd,[1],6.2 nM
same,apparent Kd,[2],9.39 nM
GGUCGGAGCAGAGGAUAUACAUGAGGAUCACCCAUGUAAUAAAGUGAAGCCUGGAAACAGGCAAUGUAGAAGGCUGCUCCGACA,apparent Kd,[1],10.8 nM
same,apparent Kd,[2],70.6 nM
GCCAUCACGUGAGGAUAUGCUCCCGUUUCGGGAGCAGAAGGCAUGUCAUAAGACAUGAGGAUCACCCAUGUAGUUAAGAUGGCA,apparent Kd,[3],317 nM
same,apparent Kd,[4],12 nM
ACAAGAUCAGGAUAUACAUGAGGAUCACCCAUGUAUAUAAAAAAAAAACUUUCUUCAUGUAGAAGGGAUCUUGU,apparent Kd,[1],17.4 nM
same,apparent Kd,[2],46 nM
UAUGUGUCAGGAUAUGGAUUAGUUCGGGAUUCGGAACUGGUUCAGAAGGGACAUGAGGAUCACCCAUGUUUUUC,apparent Kd,[1],33.1 nM
same,apparent Kd,[2],169 nM
GACCUGACAUAAUAAUGUAGAAAUACAUGAGGAUCACCCAUGUAGGAUAUGCAGUGGAAUACACUGCAGAAGGACAUAGUCAGG,apparent Kd,[1],15.9 nM
same,apparent Kd,[2],22.9 nM
AUACAUGAGGAUCACCCAUGUUACUGGGUCUAUAUAGAACGUAGAAGGAUGUUUAUACACAUAACAUAGGAUAUACAAUAUUGU,apparent Kd,[2],30.9 nM
GUGACGAAUGUAGGAUAUGCUGAGGAAUACUCAGCAGAAGGACAUGAGGAUCACCCAUGUAAUCCUAAUAAUAAAUAACGUCAC,apparent Kd,[1],13 nM
same,apparent Kd,[2],18.3 nM
AGAUUCAUGGCCCGUUUGGGCUCACAUGAGGAUCACCCAUGUGAGGAUAUGACGUACCUGACUCGUCAGAAGGCGCAUGCGAAA,apparent Kd,[1],7.48 nM
same,apparent Kd,[2],15.7 nM
GUAGAGUAAGGAUAUGGUGAAUAGGAUAGAAUGGUUAGAAAUCAGAAGGUACAUGAGGAUCACCCAUGUAAUGU,apparent Kd,[1],23 nM
same,apparent Kd,[2],22.4 nM
CCGAUAAUAGGACAGGAUAUGACUGUCGUCACAUGAGGAUCACCCAUGUCCCGGCAAUGCCACCGUUAGAAGGGUCCUAUCUCGA,apparent Kd,[3],14.9 nM
same,apparent Kd,[4],14.6 nM
UUAUCUAUGUAAGGAUAUCGAUGAUAUACGCAUCCGACAUGAGGAUCACCCAUGUUAUAUUUUGUCGAGAAGGUACAUUGUCGG,apparent Kd,[3],46.8 nM
same,apparent Kd,[4],50.3 nM
GCCGAAAGUGUGAGGAUAUACCUAUGGAUACAUAGGUAGAAGGCACAUGAGGAUCACCCAUGUGUUUCAACGGC,apparent Kd,[1],19.3 nM
same,apparent Kd,[2],71.6 nM
GUUGGGUUUUUUUUUGGACGUUCAACAUGAGGAUCACCCAUGUAGGAUAUCGUUUGUUUUUUUUACGAGAAGGGCGUAUUUUUU,apparent Kd,[1],9.65 nM
same,apparent Kd,[2],8.01 nM
CCUCAGUUAGGAUAUUACUAAUCACUAACCGGGCAACUGGGUAAGAAGGAACAUGAGGAUCACCCAUGUUACGU,apparent Kd,[1],22.1 nM
same,apparent Kd,[2],22.2 nM
UGGUGUGAAGGAUAUACAUGAGGAUCACCCAUGUAUGAGGUGGAGGUUGAGGUGGAGGGUAGAAGGUCAGGUGG,apparent Kd,[1],27.3 nM
same,apparent Kd,[2],27 nM
AGAAAACAUGAGGAUCACCCAUGUGAGGAUAUCGAUGUCCAAGGGCGGGUGCGGGACUCGAGAAGGCACUUGGA,apparent Kd,[1],76 nM
same,apparent Kd,[2],64.3 nM
CAUGAUCAUGUAGGAUAUAUACUGGAAUACAGUAUAGAAGGACAUGAGGAUCACCCAUGUUAUGUGCCUCCAAGUGAGAUCAUG,apparent Kd,[1],20.1 nM
same,apparent Kd,[2],28.3 nM
CAUCUGUCAGGAUAUAUGCGAGGGCCACGAAGCGGCCCUUCAUAGAAGGGACAUGAGGAUCACCCAUGUAGAUC,apparent Kd,[1],461 nM
same,apparent Kd,[2],310 nM
ACAUGAGGAUCACCCAUGUAUUACAUGGUUAAGUUUAUUAACAGAAGGCGAAAAUACCAAUUGAUCGAGGAUAUGUAAUCAAUU,apparent Kd,[1],33.8 nM
same,apparent Kd,[2],43.2 nM
AAUAAUAAGGAGGAUAUCGUAUCGGAAACGAUACGAGAAGGCUUAACAUGAGGAUCACCCAUGUUCCUCAAUAA,apparent Kd,[1],31 nM
same,apparent Kd,[2],74.8 nM
GGUUGUCAAAGACAACCUUAACGAACAUGAGGAUCACCCAUGUAGGAUAUGCUACUCAAAGAGUAGCAGAAGGACAUGUGUCUU,apparent Kd,[1],30.8 nM
same,apparent Kd,[2],156 nM
CGCUCAAUUACUUUGAAUAGAAUCAGAAGGCGUUACAUGAGGAUCACCCAUGUUAUGACGUGUAACGAGGAUAUGAAUUGAGCG,apparent Kd,[1],7.18 nM
same,apparent Kd,[2],30.5 nM
AAGUGUGCCUAGGAUAUGUUCGGCCAAGGUCAUACAGAAGGAGGCACAUGAGGAUCACCCAUGUAGUGUCCUAC,apparent Kd,[1],73.2 nM
same,apparent Kd,[2],43.1 nM
GUACAUACAAAGUUACAUGAGGAUCACCCAUGUUUAUUGGGAAGAAGGGUAACAUUAUUAGAUGUAUAGGAUAUUUCACAAUUG,apparent Kd,[3],511 nM
same,apparent Kd,[4],316 nM
UCGAUGCGAGGAUAUACAAGGGCAACUACUGCCGCUAUAUAACAUGAGGAUCACCCAUGUAGAAGGCGCAUAUA,apparent Kd,[1],22.1 nM
same,apparent Kd,[2],30.2 nM
AAUUGGAUCCAGAAGGCAUGGACGACCCGUCAAAUUAACAUGAGGAUCACCCAUGUCAAAAGACAUGAGGAUAUGGAUCCUAAA,apparent Kd,[3],869 nM
same,apparent Kd,[4],28.4 nM
CGGGUCUGAGGAUAUCCAUCUUCAUACAUGAGGAUCACCCAUGUUUACCUUUGGGUUUUUGGAGAAGGCAGUUUUC,apparent Kd,[1],43.5 nM
same,apparent Kd,[2],74.6 nM
AAAAAGCGAGGAUAUACAUGAGGAUCACCCAUGUCAAACGGUAAGACCGCAGGAAAAAGUAGAAGGCGCAAAAA,apparent Kd,[1],61.5 nM
same,apparent Kd,[2],98.5 nM
UGUAUGGACAGAGGAUAUACCGAUAGGAGAUACUAUCGACUAGUCCUCACAUGAGGAUCACCCAUGUAGAAGGCUGUCCAUACU,apparent Kd,[1],25.2 nM
same,apparent Kd,[2],179 nM
UGUUUGUGAGGAUAUCCAAUAUAUGACAUGAGGAUCACCCAUGUUUCCACUCGUACCUCCGGAGAAGGCACUGCGU,apparent Kd,[1],29.1 nM
same,apparent Kd,[2],26 nM
AGUAACAGAGGAUAUACUGUUUUAUGUGUUUAUUAUUUUAAACAUGAGGAUCACCCAUGUAGAAGGCUGAAUAA,apparent Kd,[1],49.7 nM
same,apparent Kd,[2],40.4 nM
GCGUGUCAUGUAGGAUAUGACACAGGAAACUGGUCAGAAGGACAUGAGGAUCACCCAUGUAAAAUGUUCAAGAAUAACGCAUGC,apparent Kd,[1],40.6 nM
same,apparent Kd,[2],137 nM
AGCGAGAUAGGCGAGGAUAUGCUUUUUUGCACAUGAGGAUCACCCAUGUCUUUGUUUUUUGUUUUGCAGAAGGCGCAUUCUCUUU,apparent Kd,[3],18.9 nM
same,apparent Kd,[4],41.2 nM
AUUUAAAUGUCAGGAUAUGGUAGUUUAUACUUAUCAGAAGGGAUAAUUAUACUCAAGUACAUGAGGAUCACCCAUGUUAAAUCA,apparent Kd,[3],30.5 nM
same,apparent Kd,[4],15.8 nM
AAUAAACAUGAGGAUCACCCAUGUAAUAUAAAUGGAGGAUAUGCAAUUAUUAAUUAUUAAGUAGAAGGUCGAAUAA,apparent Kd,[3],73.9 nM
same,apparent Kd,[4],73.6 nM
GGGUACAUCGGAGGAUAUCAUGUAAAUACAUGAGGAUCACCCAUGUCGAUGGCGACAUCGGAGAUUGAGAAGGCCGAUGUACCG,apparent Kd,[3],448 nM
same,apparent Kd,[4],12.3 nM
GCGGGACGUCGAGGAUAUGGGUGUGCGAGUCUUGGCACUGGACAUGAGGAUCACCCAUGUCGCUUCCAGAAGGCGACGUCCCUA,apparent Kd,[3],34.8 nM
same,apparent Kd,[4],6.67 nM
AGCUAGGCAGGAUAUACGUAAAUGUCGAAAGACGUAUUGGGACAUGAGGAUCACCCAUGUAGAAGGGCCUAGCA,apparent Kd,[1],31.6 nM
same,apparent Kd,[2],165 nM
CAAGUGUCAGGAUAUACAUGAGGAUCACCCAUGUGUCUUUGUGAUCGUAGGGUGCACCGUAGAAGGGACACUCC,apparent Kd,[1],70.4 nM
same,apparent Kd,[2],127 nM
GUCGAGUGAGGAUAUUGAAUCGGUGGCAGACCACACGAGCUCGAGAAGGCACAUGAGGAUCACCCAUGUGGGUC,apparent Kd,[1],28.1 nM
same,apparent Kd,[2],41.6 nM
